Drawing on ChEMBL document CHEMBL1154674, “Synthesis and evaluation of three 18F-labeled aminophenylbenzothiazoles as amyloid imaging agents” (J Med Chem, 2009), this text covers SUV for four molecules.

Common to all, as to type: ADME, organism-based, Macaca mulatta
Series [1] is described as follows: Drug level in normal rhesus monkey parietal cortex assessed as standard uptake value at 96.3 MBq, iv after 0.5 mins by microPET. To be noted: in vivo.
The nature of series [2]: Drug level in normal rhesus monkey frontal cortex assessed as standard uptake value at 96.3 MBq, iv after 2.5 mins by microPET. To be noted: in vivo.
A short description of series [3]: Drug level in normal rhesus monkey thalamus assessed as standard uptake value at 96.3 MBq, iv after 17.5 mins by microPET. To be noted: in vivo.
The nature of series [4]: Drug level in normal rhesus monkey pons assessed as standard uptake value at 96.3 MBq, iv after 85 mins by microPET. To be noted: in vivo.
Series [5] in a line: Drug level in normal rhesus monkey pons assessed as standard uptake value at 96.3 MBq, iv after 57.5 mins by microPET. The following applies: in vivo.
Series [6] can be described thus: Drug level in normal rhesus monkey frontal cortex assessed as standard uptake value at 96.3 MBq, iv after 4.5 mins by microPET. To be noted: in vivo, 0.075 h.
Series [7] is described as follows: Drug level in normal rhesus monkey parietal cortex assessed as standard uptake value at 96.3 MBq, iv after 37.5 mins by microPET. To be noted: in vivo, 0.625 h.
A short description of series [8]: Drug level in normal rhesus monkey thalamus assessed as standard uptake value at 96.3 MBq, iv after 0.5 mins by microPET. The following applies: in vivo.
The nature of series [9]: Drug level in normal rhesus monkey white matter assessed as standard uptake value at 96.3 MBq, iv after 27.5 mins by microPET. The following applies: in vivo.
The nature of series [10]: Drug level in normal rhesus monkey parietal cortex assessed as standard uptake value at 81.2 MBq, iv after 2.5 mins by microPET. To be noted: in vivo.
The nature of series [11]: Drug level in normal rhesus monkey frontal cortex assessed as standard uptake value at 81.2 MBq, iv after 3.5 mins by microPET. The following applies: in vivo.
Series [12] in a line: Drug level in normal rhesus monkey white matter assessed as standard uptake value at 81.2 MBq, iv after 0.5 mins by microPET. To be noted: in vivo.
Series [13] can be described thus: Drug level in normal rhesus monkey white matter assessed as standard uptake value at 81.2 MBq, iv after 37.5 mins by microPET. The following applies: in vivo, 0.625 h.
The nature of series [14]: Drug level in normal rhesus monkey thalamus assessed as standard uptake value at 81.2 MBq, iv after 1.5 mins by microPET. To be noted: in vivo, 0.025 h.
A short description of series [15]: Drug level in normal rhesus monkey pons assessed as standard uptake value at 81.2 MBq, iv after 8 mins by microPET. To be noted: in vivo.
A short description of series [16]: Drug level in normal rhesus monkey cerebellum assessed as standard uptake value at 81.2 MBq, iv after 10 mins by microPET. The following applies: in vivo. A digest of the protocol: (§1)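 One normal rhesus monkey, each tracer given iv via the vena saphena (81.2, 96.3 or 109.4 MBq), with 1 day between tracer injections. Dynamic brain μPET over 180 min used frames of 5 × 60 s, 5 × 120 s, 9 × 300 s and 12 × 600 s. Images were reconstructed by filtered back projection with a RAMP filter. Regional time-activity curves were expressed as SUV.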

A short description of series [17]: Drug level in normal rhesus monkey thalamus assessed as standard uptake value at 81.2 MBq, iv after 0.5 mins by microPET. To be noted: in vivo.
The nature of series [18]: Drug level in normal rhesus monkey thalamus assessed as standard uptake value at 81.2 MBq, iv after 12 mins by microPET. The following applies: in vivo, 0.2 h.
Series [19] is described as follows: Drug level in normal rhesus monkey cerebellum assessed as standard uptake value at 81.2 MBq, iv after 165 mins by microPET. To be noted: in vivo, 2.75 h. In a few lines:
as §1

Series [20] is described as follows: Drug level in normal rhesus monkey cerebellum assessed as standard uptake value at 81.2 MBq, iv after 27.5 mins by microPET. To be noted: in vivo. A digest of the protocol:
as §1

The nature of series [21]: Drug level in normal rhesus monkey frontal cortex assessed as standard uptake value at 152.9 MBq, iv after 2.5 mins by microPET. To be noted: in vivo. A digest of the protocol: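 Single normal rhesus monkey; tracer given iv via the vena saphena, 1 day apart from the other tracer injections. Dynamic μPET ran 90 min (5×60 s, 5×120 s, 9×300 s, 3×600 s). Images were reconstructed by filtered back projection with a RAMP filter. Regional time-activity curves were expressed as SUV.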

The nature of series [22]: Drug level in normal rhesus monkey cerebellum assessed as standard uptake value at 152.9 MBq, iv after 37.5 mins by microPET. The following applies: in vivo, 0.625 h. In a few lines: (§2)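 One normal rhesus monkey received each tracer via the vena saphena, with 1 day between injections. Dynamic μPET ran 180 min for 18F tracers (5×60 s, 5×120 s, 9×300 s, 12×600 s) and 90 min for the 11C tracer (5×60 s, 5×120 s, 9×300 s, 3×600 s). Filtered back-projection reconstruction (RAMP filter) was used. Time-activity curves were drawn to give regional SUV.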

Series [23] in a line: Drug level in normal rhesus monkey thalamus assessed as standard uptake value at 152.9 MBq, iv after 1.5 mins by microPET. The following applies: in vivo, 0.025 h.
Series [24] can be described thus: Drug level in normal rhesus monkey white matter assessed as standard uptake value at 152.9 MBq, iv after 17.5 mins by microPET. The following applies: in vivo.
A short description of series [25]: Drug level in normal rhesus monkey cerebellum assessed as standard uptake value at 152.9 MBq, iv after 47.5 mins by microPET. The following applies: in vivo. A digest of the protocol: as §2
Series [26] in a line: Drug level in normal rhesus monkey white matter assessed as standard uptake value at 152.9 MBq, iv after 1.5 mins by microPET. The following applies: in vivo, 0.025 h.
Series [27] is described as follows: Drug level in normal rhesus monkey pons assessed as standard uptake value at 109.4 MBq, iv after 105 mins by microPET. To be noted: in vivo, 1.75 h.
Series [28] can be described thus: Drug level in normal rhesus monkey pons assessed as standard uptake value at 109.4 MBq, iv after 0.875 mins by microPET. To be noted: in vivo, 52 s.
Series [29] is described as follows: Drug level in normal rhesus monkey parietal cortex assessed as standard uptake value at 109.4 MBq, iv after 0.375 mins by microPET. To be noted: in vivo, 22 s.
Series [30] in a line: Drug level in normal rhesus monkey thalamus assessed as standard uptake value at 109.4 MBq, iv after 93 mins by microPET. The following applies: in vivo, 1.55 h.
The nature of series [31]: Drug level in normal rhesus monkey frontal cortex assessed as standard uptake value at 109.4 MBq, iv after 3.5 mins by microPET. The following applies: in vivo. A digest of the protocol: as §1
Series [32] is described as follows: Drug level in normal rhesus monkey frontal cortex assessed as standard uptake value at 109.4 MBq, iv after 81 mins by microPET. The following applies: in vivo, 1.35 h.
Series [33] can be described thus: Drug level in normal rhesus monkey thalamus assessed as standard uptake value at 109.4 MBq, iv after 37.5 mins by microPET. To be noted: in vivo, 0.625 h.
The nature of series [34]: Drug level in normal rhesus monkey white matter assessed as standard uptake value at 109.4 MBq, iv after 87 mins by microPET. The following applies: in vivo, 1.45 h.
The nature of series [35]: Drug level in normal rhesus monkey thalamus assessed as standard uptake value at 109.4 MBq, iv after 81 mins by microPET. The following applies: in vivo, 1.35 h.
A short description of series [36]: Drug level in normal rhesus monkey frontal cortex assessed as standard uptake value at 109.4 MBq, iv after 9.5 mins by microPET. The following applies: in vivo.
A short description of series [37]: Drug level in normal rhesus monkey thalamus assessed as standard uptake value at 109.4 MBq, iv after 123 mins by microPET. To be noted: in vivo, 2.05 h.

Take `CN(C)c1ccc2nc(-c3ccc([18F])cc3)sc2c1`: the SUV in [1] amounted to 0.65; in series [2], 1.8; in series [3], 2.3; in series [4], 2.06; in series [5], 1.95; in series [6], 1.64. For the same molecule, the SUV is given as 1.84 in [7], 0.63 in series [8] and 1.39 in [9].
Consider `CNc1ccc2nc(-c3ccc([18F])cc3)sc2c1`, for which the SUV in [10] is 4.252; in [11], 5.355; in series [12], 0.621; in [13] it was 3.78; in series [14] it was 2.705; in [15] it was 5.089. Also, the SUV in series [16] came out at 3.021; in series [17], 0.855; in series [18], 4.684; in [19] it was 1.585; in [20] it was 2.224.
Regarding `[11CH3]Nc1ccc(-c2nc3ccc(O)cc3s2)cc1` [PITTSBURGH COMPOUND B], the SUV is 1.133 in series [21]; 0.996 in series [22]; 0.487 in series [23]; 1.328 in [24]; 0.866 in series [25]; 0.292 in series [26].
As to `Nc1ccc2nc(-c3ccc([18F])cc3)sc2c1`, the SUV in series [27] stood at 4.79; in series [28] it was 1.85; in series [29], 0.34; in series [30] it was 5.05; in [31], 4.99; in [32], 4.41. In addition, the SUV in [33] is 5.66; in series [34], 3.65; in series [35], 5.18; in series [36], 5.43; in series [37] it was 4.63.
